Bounds are passed on as bounds.

The target of test [1] is T1, Serine/threonine-protein kinase B-raf (Homo sapiens, UniProt P15056, V600E). Kind of test: Inhibition of B-Raf V600E mutant in human SK-MEL-28 cells assessed as reduction of ERK phosphorylation after 1 hr. It counts as cell-based. An outline of the steps:
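SKMEL28 cells (EMEM + 10% FBS) plated at 20,000 cells/well; 10-point dilution 20 µM to 0.001 µM, final DMSO 0.2%, 1 h. Fixed in 3.7% formaldehyde, permeabilized with 0.1% Triton X-100. Anti-ERK and anti-phospho-ERK primaries overnight at 4 °C, IR-dye secondaries 1 h, in-cell western on LiCor Odyssey. % inhibition of ERK phosphorylation vs control; IC50 by 4-parameter fit; means of 2–5 experiments.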

Test [2] deals with T1, Serine/threonine-protein kinase B-raf. The test can be described thus: Inhibition of B-Raf V600E mutant.
Another test relates to SK-MEL-28. The test can be described thus: Antiproliferative activity against human SK-MEL-28 cells expressing B-Raf V600E mutant after 3 days by CellTiter-Glo assay. In kind it is functional, cell-based. An outline of the steps: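 SKMEL28 melanoma cells grown in EMEM + 10% FBS, 1% pen-strep, 1% sodium pyruvate, 37 °C, humidified 5% CO2; plated 500 cells/well. 10-point dilution 20 µM down to 0.001 µM, final DMSO 0.2%, 3 days. Total ATP read by CellTiter-Glo as cell-number surrogate. % growth inhibition vs control wells; IC50 by 4-parameter fit; mean of two experiments.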
(ATP-based viability assays read luminescence as a measure of living cells.)

The target in test [3] is Tyrosine-protein kinase Lyn (Homo sapiens, UniProt P07948). The test can be described thus: Inhibition of Lyn.
Test [4] addresses Tyrosine-protein kinase Lck (Homo sapiens, UniProt P06239). Kind of test: Inhibition of Lck.
In test [5] the target is Receptor tyrosine-protein kinase erbB-4 (Homo sapiens, UniProt Q15303). Kind of test: Inhibition of ErbB4.
The target in another test is T2, TGF-beta receptor type-1 (Homo sapiens, UniProt P36897).
T2 sequence (P36897 whole entry): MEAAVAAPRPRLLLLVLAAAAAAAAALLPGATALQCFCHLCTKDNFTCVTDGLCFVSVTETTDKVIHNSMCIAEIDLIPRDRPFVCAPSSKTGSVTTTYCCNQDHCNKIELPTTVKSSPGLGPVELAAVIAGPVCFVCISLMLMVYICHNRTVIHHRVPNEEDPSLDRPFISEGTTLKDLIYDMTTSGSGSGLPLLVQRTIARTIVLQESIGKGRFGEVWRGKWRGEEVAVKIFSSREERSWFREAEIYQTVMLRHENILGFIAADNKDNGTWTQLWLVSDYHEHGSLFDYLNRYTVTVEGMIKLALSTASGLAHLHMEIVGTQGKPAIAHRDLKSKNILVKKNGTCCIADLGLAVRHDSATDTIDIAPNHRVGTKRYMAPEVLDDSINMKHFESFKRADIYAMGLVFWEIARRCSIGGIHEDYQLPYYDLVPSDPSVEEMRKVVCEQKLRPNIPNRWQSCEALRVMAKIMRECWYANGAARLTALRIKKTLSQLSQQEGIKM
The test can be described thus: Inhibition of ALK5.

Test [6] addresses Tyrosine-protein kinase BTK (Homo sapiens, UniProt Q06187). Kind of test: Inhibition of Btk.
Another test concerns the target Activin receptor type-2B (Homo sapiens, UniProt Q13705). Kind of test: Inhibition of ACTR-2B.
The next test relates to HFF. Kind of test: Antiproliferative activity against HFF after 3 days by CellTiter-Glo assay. It counts as cell-based. The conditions noted are these: Homo sapiens, 72 h.

T1 sequence (P15056 2-766 V600E limits assumed): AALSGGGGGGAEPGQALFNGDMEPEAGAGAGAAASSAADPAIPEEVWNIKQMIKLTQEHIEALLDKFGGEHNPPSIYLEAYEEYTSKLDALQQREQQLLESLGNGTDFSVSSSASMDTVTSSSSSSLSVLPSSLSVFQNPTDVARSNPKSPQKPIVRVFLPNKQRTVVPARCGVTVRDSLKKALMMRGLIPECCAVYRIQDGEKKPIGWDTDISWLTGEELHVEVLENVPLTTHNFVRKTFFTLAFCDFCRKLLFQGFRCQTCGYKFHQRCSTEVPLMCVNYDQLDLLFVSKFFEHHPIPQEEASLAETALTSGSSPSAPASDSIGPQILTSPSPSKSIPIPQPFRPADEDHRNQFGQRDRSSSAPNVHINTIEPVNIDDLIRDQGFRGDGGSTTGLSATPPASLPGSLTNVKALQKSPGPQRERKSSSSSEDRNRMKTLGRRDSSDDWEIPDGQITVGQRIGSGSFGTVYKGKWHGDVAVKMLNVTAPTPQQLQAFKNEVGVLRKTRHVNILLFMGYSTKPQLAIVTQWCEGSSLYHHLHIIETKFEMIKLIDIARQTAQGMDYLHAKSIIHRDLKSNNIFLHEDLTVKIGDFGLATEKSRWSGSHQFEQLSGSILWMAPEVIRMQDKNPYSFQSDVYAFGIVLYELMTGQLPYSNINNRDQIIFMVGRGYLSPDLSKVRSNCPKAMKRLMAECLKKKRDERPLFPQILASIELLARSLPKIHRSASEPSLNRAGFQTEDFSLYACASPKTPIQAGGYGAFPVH
Sequence of Tyrosine-protein kinase Lyn (P07948 whole entry): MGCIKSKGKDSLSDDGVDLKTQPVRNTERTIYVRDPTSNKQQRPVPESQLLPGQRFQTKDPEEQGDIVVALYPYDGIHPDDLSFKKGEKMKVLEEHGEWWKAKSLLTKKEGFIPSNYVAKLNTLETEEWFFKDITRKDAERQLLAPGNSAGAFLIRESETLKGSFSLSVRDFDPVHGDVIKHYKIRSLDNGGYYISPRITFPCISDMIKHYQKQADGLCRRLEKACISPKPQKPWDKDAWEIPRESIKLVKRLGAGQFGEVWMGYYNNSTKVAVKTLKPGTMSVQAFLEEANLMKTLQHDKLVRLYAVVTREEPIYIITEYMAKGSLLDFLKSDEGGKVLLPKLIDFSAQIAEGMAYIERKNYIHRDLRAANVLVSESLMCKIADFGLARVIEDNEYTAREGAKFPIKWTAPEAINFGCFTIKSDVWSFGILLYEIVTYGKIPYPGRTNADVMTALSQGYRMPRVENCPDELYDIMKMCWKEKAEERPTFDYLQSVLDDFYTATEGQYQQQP
Sequence of Receptor tyrosine-protein kinase erbB-4 (Q15303 whole entry): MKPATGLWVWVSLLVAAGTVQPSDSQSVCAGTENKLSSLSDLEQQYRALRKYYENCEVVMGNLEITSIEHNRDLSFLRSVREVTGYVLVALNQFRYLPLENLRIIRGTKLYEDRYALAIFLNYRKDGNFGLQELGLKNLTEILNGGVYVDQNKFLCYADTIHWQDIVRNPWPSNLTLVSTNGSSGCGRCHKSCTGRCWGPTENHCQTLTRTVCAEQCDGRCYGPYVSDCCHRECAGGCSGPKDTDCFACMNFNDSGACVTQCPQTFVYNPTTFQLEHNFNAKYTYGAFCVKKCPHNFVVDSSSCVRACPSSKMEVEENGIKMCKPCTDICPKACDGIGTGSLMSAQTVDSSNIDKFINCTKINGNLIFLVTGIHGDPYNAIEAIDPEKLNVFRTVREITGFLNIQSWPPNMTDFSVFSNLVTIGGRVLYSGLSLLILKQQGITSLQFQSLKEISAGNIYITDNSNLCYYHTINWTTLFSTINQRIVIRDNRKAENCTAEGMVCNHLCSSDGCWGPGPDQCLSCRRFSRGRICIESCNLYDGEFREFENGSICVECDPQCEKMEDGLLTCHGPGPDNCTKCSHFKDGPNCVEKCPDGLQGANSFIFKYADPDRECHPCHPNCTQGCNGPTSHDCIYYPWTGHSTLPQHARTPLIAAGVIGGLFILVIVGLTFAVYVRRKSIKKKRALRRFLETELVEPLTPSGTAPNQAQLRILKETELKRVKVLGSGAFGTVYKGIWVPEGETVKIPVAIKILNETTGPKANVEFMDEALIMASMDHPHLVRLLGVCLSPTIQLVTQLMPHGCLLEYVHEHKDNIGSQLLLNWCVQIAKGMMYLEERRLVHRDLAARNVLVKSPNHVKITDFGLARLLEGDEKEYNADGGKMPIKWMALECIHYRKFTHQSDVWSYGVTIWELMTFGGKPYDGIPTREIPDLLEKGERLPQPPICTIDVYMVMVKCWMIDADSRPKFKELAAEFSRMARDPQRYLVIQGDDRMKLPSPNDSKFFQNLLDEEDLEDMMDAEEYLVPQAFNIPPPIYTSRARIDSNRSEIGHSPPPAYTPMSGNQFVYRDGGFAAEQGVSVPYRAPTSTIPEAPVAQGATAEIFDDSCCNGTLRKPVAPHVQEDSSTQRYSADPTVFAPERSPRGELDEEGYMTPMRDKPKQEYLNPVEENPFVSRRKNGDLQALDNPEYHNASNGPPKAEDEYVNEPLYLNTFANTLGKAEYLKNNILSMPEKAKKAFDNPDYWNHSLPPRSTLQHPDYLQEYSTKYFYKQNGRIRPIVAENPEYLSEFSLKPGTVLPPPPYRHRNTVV
Sequence of Tyrosine-protein kinase BTK (Q06187 whole entry): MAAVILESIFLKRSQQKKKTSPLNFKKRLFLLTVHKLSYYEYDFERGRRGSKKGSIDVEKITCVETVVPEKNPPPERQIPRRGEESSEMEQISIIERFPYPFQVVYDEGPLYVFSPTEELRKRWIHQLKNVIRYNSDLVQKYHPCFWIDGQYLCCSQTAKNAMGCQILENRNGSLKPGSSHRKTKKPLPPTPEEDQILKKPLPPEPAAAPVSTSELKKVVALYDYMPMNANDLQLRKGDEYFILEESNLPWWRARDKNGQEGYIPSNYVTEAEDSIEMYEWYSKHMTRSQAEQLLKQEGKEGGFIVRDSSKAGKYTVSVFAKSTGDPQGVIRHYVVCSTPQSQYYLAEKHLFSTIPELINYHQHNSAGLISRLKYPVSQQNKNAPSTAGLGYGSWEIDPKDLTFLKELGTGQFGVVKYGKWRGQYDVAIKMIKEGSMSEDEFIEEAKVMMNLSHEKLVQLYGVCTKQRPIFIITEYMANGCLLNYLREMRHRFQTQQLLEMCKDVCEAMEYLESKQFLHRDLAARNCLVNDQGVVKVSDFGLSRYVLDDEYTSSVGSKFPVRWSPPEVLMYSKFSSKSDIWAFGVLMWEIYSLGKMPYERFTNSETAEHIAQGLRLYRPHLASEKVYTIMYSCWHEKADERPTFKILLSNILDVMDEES
Sequence of Activin receptor type-2B (Q13705 whole entry): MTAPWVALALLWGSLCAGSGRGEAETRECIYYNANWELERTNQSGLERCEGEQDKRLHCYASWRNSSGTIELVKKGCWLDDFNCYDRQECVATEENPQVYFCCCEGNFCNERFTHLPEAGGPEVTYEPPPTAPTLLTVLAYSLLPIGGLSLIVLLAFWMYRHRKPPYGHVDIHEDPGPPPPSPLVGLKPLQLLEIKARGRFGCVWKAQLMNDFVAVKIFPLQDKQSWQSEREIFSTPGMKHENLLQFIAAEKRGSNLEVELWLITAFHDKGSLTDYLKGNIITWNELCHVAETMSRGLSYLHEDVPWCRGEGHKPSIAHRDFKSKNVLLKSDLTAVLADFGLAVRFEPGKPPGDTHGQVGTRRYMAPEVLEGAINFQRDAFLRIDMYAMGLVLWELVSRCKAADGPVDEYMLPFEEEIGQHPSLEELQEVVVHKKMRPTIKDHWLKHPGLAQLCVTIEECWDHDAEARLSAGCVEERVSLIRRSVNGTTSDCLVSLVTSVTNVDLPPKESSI
Sequence of Tyrosine-protein kinase Lck (P06239 whole entry): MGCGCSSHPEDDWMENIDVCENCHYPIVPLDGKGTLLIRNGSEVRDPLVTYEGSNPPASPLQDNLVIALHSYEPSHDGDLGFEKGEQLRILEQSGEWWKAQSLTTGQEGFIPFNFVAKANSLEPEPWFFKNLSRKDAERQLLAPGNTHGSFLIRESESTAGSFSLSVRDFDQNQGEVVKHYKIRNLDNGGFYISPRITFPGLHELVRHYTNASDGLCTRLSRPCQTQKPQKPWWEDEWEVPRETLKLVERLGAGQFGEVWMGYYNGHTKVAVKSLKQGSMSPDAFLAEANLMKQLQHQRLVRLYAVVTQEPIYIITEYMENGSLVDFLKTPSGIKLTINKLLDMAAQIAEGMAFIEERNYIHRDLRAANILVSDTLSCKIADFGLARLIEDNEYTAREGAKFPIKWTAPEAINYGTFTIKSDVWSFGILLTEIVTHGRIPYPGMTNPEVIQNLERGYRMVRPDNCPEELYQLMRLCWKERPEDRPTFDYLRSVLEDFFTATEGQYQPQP

As to `CN1CCc2ccc(Nc3nccc(-c4c(-c5cccc(C(=O)Nc6c(F)cccc6F)c5)nc5ccccn45)n3)cc2C1`, the EC50 in test [1] was > 2200 nM. In test [2], the IC50 is 12 nM.
Consider `CN1CCc2ccc(Nc3nccc(-c4c(-c5cccc(NC(=O)Nc6c(F)cccc6F)c5)nc5ccccn45)n3)cc2C1`, for which the EC50 in the test with SK-MEL-28 (Homo sapiens, SK-MEL-28, 72 h) is 6340 nM; in test [1], > 20000 nM. In test [2], this compound showed a 50% inhibitory concentration (IC50) of 5 nM.
For `CN1CCc2ccc(Nc3nccc(-c4c(-c5cccc(NC(=O)c6c(F)cccc6F)c5)nc5ccccn45)n3)cc2C1`, the EC50 in the test on SK-MEL-28 (Homo sapiens, SK-MEL-28, 72 h) was 5320 nM; in [1] it was > 10000 nM. The compound also registered an IC50 in test [2] of 9 nM.
On the same counts, the results for `CN1CCc2ccc(Nc3nccc(-c4c(-c5cccc(NS(=O)(=O)c6ccccc6)c5)nc5ccccn45)n3)cc2C1` are 1110 nM, 99 nM and 132 nM.
The like results for `CC(C)c1nc(-c2cccc(NC(=O)c3c(F)cccc3F)c2)c(-c2ccnc(Nc3ccc4c(c3)CN(C)CC4)n2)s1` were, in that order, 2750 nM, 580 nM and 4 nM.
On the same counts, the results for `CC(C)c1nc(-c2cccc(NS(=O)(=O)c3ccccc3)c2)c(-c2ccnc(Nc3ccc4c(c3)CN(C)CC4)n2)s1` are 287 nM, 52 nM and 12 nM.
With `CC(=O)N1CCN(c2ccc(Nc3nccc(-c4sc(C(C)C)nc4-c4cccc(NS(=O)(=O)c5ccccc5)c4)n3)cn2)CC1`, the EC50 with SK-MEL-28 (Homo sapiens, SK-MEL-28, 72 h) stood at 24 nM; in [1], 7 nM. Also, the half-inhibitory concentration (IC50) in test [2] worked out at 3.6 nM.
In the case of `CCc1nc(-c2cccc(N(C)S(=O)(=O)c3ccccc3)c2)c(-c2ccnc(Nc3ccc(N4CCN(C(C)=O)CC4)nc3)n2)s1`, the EC50 with SK-MEL-28 (Homo sapiens, SK-MEL-28, 72 h) is 8620 nM; in [1], 4730 nM. Moreover, it took 1970 nM to reach half-maximal inhibition in test [2] (IC50).
Regarding `CCc1nc(-c2cccc(CS(=O)(=O)c3ccccc3)c2)c(-c2ccnc(Nc3ccc(N4CCN(C(C)=O)CC4)nc3)n2)s1`, the EC50 was 11100 nM with SK-MEL-28 (Homo sapiens, SK-MEL-28, 72 h) and > 20000 nM in test [1]. In test [2], the half-maximal inhibitory concentration (IC50) is 1360 nM.
On the same counts, the results for `CC(=O)N1CCN(c2ccc(Nc3nccc(-c4sc(C(C)C)nc4-c4cccc(NS(=O)(=O)c5ccccc5F)c4)n3)cn2)CC1` are 4 nM, 4 nM and 0.6 nM.
On the same counts, the results for `CC(=O)N1CCN(c2ccc(Nc3nccc(-c4sc(C(C)C)nc4-c4cccc(NS(=O)(=O)c5cccc(F)c5)c4)n3)cn2)CC1` are 8 nM, 10 nM and 0.8 nM.
`CC(=O)N1CCN(c2ccc(Nc3nccc(-c4sc(C(C)C)nc4-c4cccc(NS(=O)(=O)c5ccc(F)cc5)c4)n3)cn2)CC1`: the EC50 turned out to be 69 nM in the test with SK-MEL-28 (Homo sapiens, SK-MEL-28, 72 h) and 9 nM in test [1]. The same compound came in with a half-inhibitory concentration (IC50) in test [2] of 9.5 nM.
On the same counts, the results for `CC(=O)N1CCN(c2ccc(Nc3nccc(-c4sc(C(C)C)nc4-c4cccc(NS(=O)(=O)c5cccc(Cl)c5)c4)n3)cn2)CC1` are 85 nM, 21 nM and 34 nM.
On the same counts, the results for `CC(=O)N1CCN(c2ccc(Nc3nccc(-c4sc(C(C)C)nc4-c4cccc(NS(=O)(=O)c5cc(F)ccc5F)c4)n3)cn2)CC1` are 8 nM, 8 nM and 0.6 nM.
On the same counts, the results for `CC(=O)N1CCN(c2ccc(Nc3nccc(-c4sc(C(C)C)nc4-c4cccc(NS(=O)(=O)c5c(F)cccc5F)c4)n3)cn2)CC1` are 12 nM, 10 nM and 1.3 nM.
Take `CC(C)c1nc(-c2cccc(NS(=O)(=O)c3c(F)cccc3F)c2)c(-c2ccnc(Nc3ccc(N4CCOCC4)nc3)n2)s1`: the EC50 in the test on SK-MEL-28 (Homo sapiens, SK-MEL-28, 72 h) was 6 nM; in [1] it was 7 nM. In addition, the IC50 in [2] turned out to be 1.2 nM.
On the same counts, the results for `CC(C)c1nc(-c2cccc(NS(=O)(=O)c3c(F)cccc3F)c2F)c(-c2ccnc(Nc3ccc(N4CCOCC4)nc3)n2)s1` are 8 nM, 11 nM and 0.5 nM.
On the same counts, the results for `CC(C)c1nc(-c2cc(F)cc(NS(=O)(=O)c3c(F)cccc3F)c2)c(-c2ccnc(Nc3ccc(N4CCOCC4)nc3)n2)s1` are 14 nM, 24 nM and 0.9 nM.
For `CC(C)c1nc(-c2ccc(F)c(NS(=O)(=O)c3c(F)cccc3F)c2)c(-c2ccnc(Nc3ccc(N4CCOCC4)nc3)n2)s1` [listing 1 of 2 here], the IC50 (in test [3]; in test [4]; in test [5]; at TGF-beta receptor type-1; in test [6]; against Activin receptor type-2B) was 10 nM each time. In [2], the midpoint of inhibition, the IC50, lay at 3.8 nM. Further, the figures for the concentration for a half-maximal effect (EC50) (in the test with SK-MEL-28 (sk-mel-28); in [1]) were 47 nM and 23 nM, respectively.
For `CC(C)c1nc(-c2ccc(F)c(NS(=O)(=O)c3c(F)cccc3F)c2)c(-c2ccnc(Nc3ccc(N4CCOCC4)nc3)n2)s1` [listing 2 of 2 here], the half-maximal effective concentration (EC50) with HFF was 15600 nM; in the test with SK-MEL-28 (Homo sapiens, SK-MEL-28, 72 h) it was 52 nM.

As usually defined, the EC50 is the concentration giving half of the maximal effect. As usually defined, the IC50 is the midpoint of a concentration-inhibition curve. A lower IC50 goes with inhibition by little substance.

Values taken from ChEMBL document CHEMBL1806396, “Development of potent B-RafV600E inhibitors containing an arylsulfonamide headgroup” (Bioorg Med Chem Lett, 2011).
